{"data": "Assay results pooled from the literature", "effect on": "metabolic stability", "host": "human", "note": "Protocols differ between the studies behind these lines."}
{"SMILES": "CC(C)C[C@H](NC(=O)[C@@H]1COCCCCCCC(=O)NCC(=O)N2CCC[C@H]2C(=O)N1)C(=O)[C@@]1(C)CO1", "system": "liver microsomes", "setting": "2 µM, 1 h", "endpoint": "scaled CLint", "result": "51.7 mL/min/kg"}
{"SMILES": "Cn1c(=O)ccc2ccc(F)c(CCNC[C@H]3CN(c4cnc5c(n4)NC(=O)CO5)C(=O)O3)c21", "system": "hepatocytes", "setting": "0.5 µM", "endpoint": "hepatocyte CLint", "result": "2 µL/min/10⁶ cells"}
{"SMILES": "CONC(=O)[C@H]1[C@@H](O)[C@@]2(O)c3c(OC)cc(OC)cc3O[C@@]2(c2ccc(OC)cc2)[C@@H]1c1ccccc1", "system": "liver microsomes", "endpoint": "microsomal CLint", "result": "11.6 µL/min/mg"}
{"SMILES": "O=C(O[C@H]1CCC[C@@]2(C1)OOC1(O2)C2CC3CC(C2)CC1C3)N1CCCCC1 (stereo partly shown)", "system": "liver microsomes", "endpoint": "microsomal CLint", "result": "< 11.6 µL/min/mg"}
{"SMILES": "COc1ccc2c(c1)[C@]13CCCC[C@@H]1[C@H](C2)N(C)CC3", "system": "hepatocytes", "setting": "0.5 µM, pH 7.4", "endpoint": "hepatocyte CLint", "result": "19 µL/min/10⁶ cells"}
{"SMILES": "COCC1=N[C@@]2(O)[C@H](C(=O)N(C)OC)[C@@H](c3ccccc3)[C@]3(c4ccc(OC)cc4)Oc4cc(OC)cc(OC)c4[C@]23N1", "system": "liver microsomes", "setting": "1 µM, pH 7.4", "endpoint": "microsomal CLint", "result": "55.8 µL/min/mg"}
{"SMILES": "CN1C(=O)Cc2ccc(F)c(CCNCC[C@H]3CN(c4ccc5c(n4)NC(=O)CO5)C(=O)O3)c21", "system": "hepatocytes", "setting": "0.5 µM", "endpoint": "hepatocyte CLint", "result": "< 8.2 µL/min/10⁶ cells"}
{"SMILES": "C[C@]12CC[C@H]3[C@@H](CCC4=CC(=O)CC[C@@]43C)[C@@H]1CC[C@@H]2O", "system": "hepatocytes", "setting": "1 µM", "endpoint": "hepatocyte CLint", "result": "110 µL/min/10⁶ cells"}
{"SMILES": "CNC(C)Cc1ccc2nsnc2c1 (stereo not shown)", "system": "liver microsomes", "setting": "0.5 µM", "endpoint": "scaled CLint", "result": "11.2 mL/min/kg"}
{"SMILES": "Cc1ncc2n1-c1ccc(Cl)cc1C(c1ccccc1F)=NC2", "system": "hepatocytes", "setting": "0.5 µM, pH 7.4", "endpoint": "hepatocyte CLint", "result": "57.7 µL/min/10⁶ cells"}
